Laboratory results: PMC5114172 (Journal of applied toxicology : JAT, 2016)

What was measured:
[1] = system: highly purified human NKs; experiment: IL-1β secretion assay; format: cell-based; conditions: for Interleukin 1 beta secreted: NK
Summary of the method: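 NK cells, MD-PBMCs, PBMCs or granulocytes (1.5 million/mL) or PBMC+granulocytes (0.75 million/mL each), per donor, exposed 24 h, 48 h or 6 days to 0.05–5 μM test compound diluted from DMSO stock, with DMSO controls. Supernatants kept at −70 °C. IL-1β by sandwich ELISA: HRP detection antibody, acid-stopped substrate, A450 against standards. Detection limit 3 pg/mL; triplicates; ANOVA then t test versus control, p<0.05.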

PBMCs = experiment: Cell viability, trypan blue exclusion; format: cell-based, human; conditions: for Percent Viable Cells / decrease in viability: PBMCs

CCC[CH2][Sn][CH2]CCC [DBT, Dibutyltin]
average of the maximum fold increase in IL-β secretion ([1]; NK cells, 24 h, across donors): 3.5 fold | fold increase in IL-1β secretion ([1]; NK cells, donor KB169, 0.05 μM (50 nM) DBT): 7.9 fold | fold increase in IL-1β secretion ([1]; NK cells, donor KB169, 0.1 μM (100 nM) DBT): 6.0 fold | Interleukin 1 beta secreted ([1]; donor KB130, 24 h, 0.05 μM DBT): 386 ± 41 pg/mL | Interleukin 1 beta secreted ([1]; donor KB130, 24 h, 0.1 μM DBT): 116 ± 27 pg/mL | Interleukin 1 beta secreted ([1]; donor KB130, 24 h, 0.25 μM DBT): 17 ± 20 pg/mL | Interleukin 1 beta secreted ([1]; donor KB130, 48 h, 0.05 μM DBT): 1372 ± 481 pg/mL | Interleukin 1 beta secreted ([1]; donor KB130, 48 h, 0.1 μM DBT): 298 ± 65 pg/mL | Interleukin 1 beta secreted ([1]; donor KB130, 48 h, 0.25 μM DBT): 139 ± 46 pg/mL | Interleukin 1 beta secreted ([1]; donor KB130, 6 day, 0.05 μM DBT): 782 ± 35 pg/mL | Interleukin 1 beta secreted ([1]; donor KB130, 6 day, 0.1 μM DBT): 550 ± 21 pg/mL | Interleukin 1 beta secreted ([1]; donor KB130, 6 day, 0.25 μM DBT): 142 ± 27 pg/mL | Interleukin 1 beta secreted ([1]; donor KB130, 6 day, 0.5 μM DBT): 46 ± 53 pg/mL | Interleukin 1 beta secreted ([1]; donor KB155, 24 h, 0.05 μM DBT): 2965 ± 1004 pg/mL | Interleukin 1 beta secreted ([1]; donor KB155, 24 h, 0.1 μM DBT): 2771 ± 70 pg/mL | Interleukin 1 beta secreted ([1]; donor KB155, 24 h, 0.25 μM DBT): 779 ± 25 pg/mL | Interleukin 1 beta secreted ([1]; donor KB155, 24 h, 0.5 μM DBT): 28 ± 23 pg/mL | Interleukin 1 beta secreted ([1]; donor KB155, 48 h, 0.05 μM DBT): 5235 ± 531 pg/mL | Interleukin 1 beta secreted ([1]; donor KB155, 48 h, 0.1 μM DBT): 4588 ± 130 pg/mL | Interleukin 1 beta secreted ([1]; donor KB155, 48 h, 0.25 μM DBT): 1598 ± 450 pg/mL | Interleukin 1 beta secreted ([1]; donor KB155, 48 h, 0.5 μM DBT): 130 ± 39 pg/mL | Interleukin 1 beta secreted ([1]; donor KB155, 6 day, 0.05 μM DBT): 1625 ± 164 pg/mL | Interleukin 1 beta secreted ([1]; donor KB155, 6 day, 0.1 μM DBT): 1572 ± 245 pg/mL | Interleukin 1 beta secreted ([1]; donor KB155, 6 day, 0.25 μM DBT): 960 ± 152 pg/mL | Interleukin 1 beta secreted ([1]; donor KB155, 6 day, 0.5 μM DBT): 138 ± 43 pg/mL | Interleukin 1 beta secreted ([1]; donor KB169, 24 h, 0.05 μM DBT): 1551 ± 25 pg/mL | Interleukin 1 beta secreted ([1]; donor KB169, 24 h, 0.1 μM DBT): 1173 ± 69 pg/mL | Interleukin 1 beta secreted ([1]; donor KB169, 24 h, 0.25 μM DBT): 796 ± 137 pg/mL | Interleukin 1 beta secreted ([1]; donor KB169, 24 h, 0.5 μM DBT): 114 ± 21 pg/mL | Interleukin 1 beta secreted ([1]; donor KB169, 48 h, 0.05 μM DBT): 341 ± 10 pg/mL | Interleukin 1 beta secreted ([1]; donor KB169, 48 h, 0.1 μM DBT): 367 ± 53 pg/mL | Interleukin 1 beta secreted ([1]; donor KB169, 48 h, 0.25 μM DBT): 262 ± 14 pg/mL | Interleukin 1 beta secreted ([1]; donor KB169, 6 day, 0.05 μM DBT): 453 ± 91 pg/mL | Interleukin 1 beta secreted ([1]; donor KB169, 6 day, 0.1 μM DBT): 602 ± 257 pg/mL | Interleukin 1 beta secreted ([1]; donor KB169, 6 day, 0.25 μM DBT): 511 ± 227 pg/mL | Interleukin 1 beta secreted ([1]; donor KB169, 6 day, 0.5 μM DBT): 157 ± 61 pg/mL | average decrease in viability (PBMCs; PBMC, 24 h, 5 μM DBT): 31% | Percent Viable Cells (PBMCs; 24 h, 0.05 μM DBT): 96±4% | Percent Viable Cells (PBMCs; 24 h, 0.1 μM DBT): 97±3% | Percent Viable Cells (PBMCs; 24 h, 0.25 μM DBT): 96±3% | Percent Viable Cells (PBMCs; 24 h, 0.5 μM DBT): 95±3% | Percent Viable Cells (PBMCs; 24 h, 1 μM DBT): 86±7% | Percent Viable Cells (PBMCs; 24 h, 2.5 μM DBT): 69±10 % | Percent Viable Cells (PBMCs; 24 h, 5 μM DBT): 65±8 % | decrease in viability (PBMCs; 24 h, 2.5 and 5 μM DBT): 25% | Percent Viable Cells (PBMCs; 48 h, 0.05 μM DBT): 93±3% | Percent Viable Cells (PBMCs; 48 h, 0.1 μM DBT): 94±4% | Percent Viable Cells (PBMCs; 48 h, 0.25 μM DBT): 94±4% | Percent Viable Cells (PBMCs; 48 h, 0.5 μM DBT): 91±8% | Percent Viable Cells (PBMCs; 48 h, 1 μM DBT): 74±16% | Percent Viable Cells (PBMCs; 48 h, 2.5 μM DBT): 56±13 % | decrease in viability (PBMCs; 48 h, 2.5 μM DBT): 38% | Percent Viable Cells (PBMCs; 48 h, 5 μM DBT): 56±8 % | decrease in viability (PBMCs; 48 h, 5 μM DBT): 35% | Percent Viable Cells (PBMCs; 6 day, 0.05 μM DBT): 68±45% | Percent Viable Cells (PBMCs; 6 day, 0.1 μM DBT): 87±11% | Percent Viable Cells (PBMCs; 6 day, 0.25 μM DBT): 69±33% | Percent Viable Cells (PBMCs; 6 day, 0.5 μM DBT): 68±13% | Percent Viable Cells (PBMCs; 6 day, 1 μM DBT): 43±12% | Percent Viable Cells (PBMCs; 6 day, 2.5 μM DBT): 36±25% | Percent Viable Cells (PBMCs; 6 day, 5 μM DBT): 42±15%
